The source of these data is the RNAGym collection of RNA variant scans (doi:10.1126/science.aae0568).

Variants at the floor of the assay were thinned out.

The chains are these.
B1: tRNA (parent)
chain: GUUCCGUUGGCGUAAUGGUAACGCGUCUCCCUCCUAAGGAGAAGACUGCGGGUUCGAGUCCCGUACGGAACG

The variants in the data set derive from B1. Put plainly: yeast fitness relative to wild type (ratio to wild type); higher = fitter; tRNA-Arg(CCU), competitive growth, 37 C, YPD. In outline:
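Gene amplicons from the start population and from each of six end populations were read by 100-nucleotide paired-end sequencing. Those end populations came from pooled Saccharomyces cerevisiae strains carrying tRNA-Arg(CCU) gene variants at the native locus, competed in YPD at 37°C for 24 hours. Fitness relative to wild type was worked out from changes in genotype frequencies. Genotypes needed ≥ 100 starting reads, and estimates < 0.5 were set to 0.5.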
A40G U64A: the yeast fitness amounted to 0.737.

As to U13A C27G C34G G48C, the yeast fitness is no more than 0.5.

For the variant C34G G52A, the yeast fitness was 0.562.

In the case of U3A U26A C34U U47G U64A, the yeast fitness was no more than 0.5.

In the case of U2A A20U, the yeast fitness stood at 0.732.

Regarding G12C A37G G38A A45U, the yeast fitness was 0.506.

On to U26A G41C C46U, for which the yeast fitness was determined as 0.797.

Consider G17A C24U C29G, for which the yeast fitness was found to be 0.533.

Regarding G9A C24A U59A, the yeast fitness is no more than 0.5.

Take C49U U59C: the yeast fitness was 0.91.

Consider C30G G68U, for which the yeast fitness amounted to 0.64.

Take U13C U16A A57U: the yeast fitness is no more than 0.5.

Consider C22U C46G C55A C66A, for which the yeast fitness is 0.564.

As to C22G U28A C31G, the yeast fitness was no more than 0.5.

With U35C A36U G38A C46A U54C, the yeast fitness was no more than 0.5.

Turning to U7A G10A A20C C29A C55G G63C, the yeast fitness was no more than 0.5.

As for C24G A40G G50C, the yeast fitness was determined as 0.599.

Turning to C31U A37U A69U, the yeast fitness amounted to 0.677.

For A43C C55G, the yeast fitness was found to be 0.641.

For the variant G58A C62U G63A, the yeast fitness worked out at 0.621.

Regarding G25A U32A U54G G56A, the yeast fitness was no more than 0.5.

Take C46A C49U: the yeast fitness was found to be 0.958.

As for A40C A45G G63A, the yeast fitness amounted to 0.518.

In the case of G48A C61G A69C, the yeast fitness came out at 0.603.

C4A C11U C29G U32A G52A: the yeast fitness was 0.596.

On to U8C C27U U28G C33G A36G, for which the yeast fitness was no more than 0.5.

In the case of A14G C22G U28A C31G C55A G68C, the yeast fitness is no more than 0.5.

As for G17C G23C, the yeast fitness is 0.517.

With G41A A43G A70U, the yeast fitness is 0.659.

As to C22A A45C C66G, the yeast fitness was 0.691.

As to C11A A43G G58C C62U, the yeast fitness is no more than 0.5.

For G9A A40C A70U, the yeast fitness was found to be 0.74.

In the case of A40G G48C, the yeast fitness is 0.866.

Take U19A C24A C31G G68C: the yeast fitness was no more than 0.5.

Consider U19C C31A G41C, for which the yeast fitness is 0.577.

In the case of C22U C27G A37G A42C, the yeast fitness was no more than 0.5.

In the case of C4U G44C G67A, the yeast fitness worked out at 0.768.

For the variant G10C G38C, the yeast fitness worked out at 0.538.

Regarding A15U G18C C24G C46A U64C A69G, the yeast fitness is 0.513.

Regarding C31U C33U C34G A40C G63A, the yeast fitness was no more than 0.5.

In the case of G23A A43U C49U C62U, the yeast fitness was no more than 0.5.

Turning to U7A G9C, the yeast fitness turned out to be 0.674.

Take A14C G18C A65U G68C: the yeast fitness was no more than 0.5.

Consider A43U A65G C66U, for which the yeast fitness was determined as 0.794.

With U3G G48C, the yeast fitness amounted to 1.06.

For the variant G6A U28A C30A, the yeast fitness is no more than 0.5.

With C27A C34G A43U A57C, the yeast fitness was no more than 0.5.

Take C34U A36C A70C: the yeast fitness was found to be 0.594.

Take A15U C27U A36G C61U C62U: the yeast fitness was no more than 0.5.

With U47C U59G, the yeast fitness turned out to be 0.936.

Turning to C31G A40G C49U G50C A70C, the yeast fitness is no more than 0.5.

Consider C4A G23C A40C C55A, for which the yeast fitness amounted to 0.63.

Consider G10C A14U U19A C22U A36G, for which the yeast fitness is no more than 0.5.

A15G A21U A37C G39C A57U C62U: the yeast fitness was no more than 0.5.

For A14G C27G C34G A37U, the yeast fitness came out at 0.61.

For A21U A69C, the yeast fitness amounted to 0.827.

For the variant G17A C60G, the yeast fitness came to 0.586.

Turning to G9A C11G C24G U32A G58C, the yeast fitness was no more than 0.5.

For C22A C29G C33U A70C, the yeast fitness was no more than 0.5.

Regarding G18A G44C A65U, the yeast fitness worked out at 0.537.

C5U A14G C29U A37U: the yeast fitness was no more than 0.5.

For the variant G6A C29G A65U, the yeast fitness was no more than 0.5.

A15C A36U A37G A65C: the yeast fitness was no more than 0.5.

In the case of C22U C24U A45G G56C, the yeast fitness is no more than 0.5.

In the case of A14U C31G G38A C66U, the yeast fitness was no more than 0.5.

Regarding U3G C24A G58A, the yeast fitness is no more than 0.5.

U26A A36U C49A: the yeast fitness is no more than 0.5.

On to A15U U19G C27A U28A, for which the yeast fitness was 0.578.

With A20G C31U A69C, the yeast fitness was 0.833.

As to C11G G12A C61G G68A, the yeast fitness is 0.556.

C11G A15G C22A U26A A40U U54C C62A: the yeast fitness is no more than 0.5.

Take C30G G48A U53C A70U: the yeast fitness is no more than 0.5.

As to U2A A20G G58C, the yeast fitness was determined as 0.973.

As to U16C C22U A40G A43U C46G C49G C62U, the yeast fitness is 0.55.

Turning to U7G G48A G68U A70C, the yeast fitness stood at 0.541.

On to U13G U28A C49A C55U C60U C61U, for which the yeast fitness was no more than 0.5.

Regarding G9A A40C G68A, the yeast fitness was no more than 0.5.

As to G25A C31A A45C G50A, the yeast fitness turned out to be 0.536.

For G10C G38C C49A G50C G68C, the yeast fitness is no more than 0.5.

Take C27U G67A A69U: the yeast fitness was 0.692.

For the variant C5U C31U U47C, the yeast fitness turned out to be 0.701.

As to C5A G41A A57C C62A, the yeast fitness came out at 0.54.

As to C11U C30U C49U, the yeast fitness came to 0.646.

Turning to C11U A15U U19G A20G G67C, the yeast fitness was no more than 0.5.

Take A20G C34A: the yeast fitness was found to be 0.69.

G10C C11U U26A C49U A65U: the yeast fitness is no more than 0.5.

Consider C22A C24A U54A, for which the yeast fitness is no more than 0.5.

C22A U47A A70G: the yeast fitness is 0.577.

In the case of U2C U28C, the yeast fitness came to 0.912.

C4G U16G G48A A57G A69U: the yeast fitness is no more than 0.5.

For A21G A43U G58C U59C, the yeast fitness stood at 0.67.

On to A21C C46U G67A, for which the yeast fitness came out at 0.619.

As for G12C C27A A37G C49U, the yeast fitness was no more than 0.5.

With C4U C34U A40C G41A C62U A65U, the yeast fitness is no more than 0.5.

G10A A20G U26C G39A: the yeast fitness was no more than 0.5.

Regarding G17C U19A A36C A37U C60G G67C, the yeast fitness was no more than 0.5.

Regarding G9C C24U C30G G51A C60U G67A, the yeast fitness came out at 0.543.

Consider C11U G44A C62U, for which the yeast fitness was determined as 0.762.

With U16A A37G, the yeast fitness turned out to be 0.79.

For the variant G6C U7G G17C C49U G58C C61A A65U, the yeast fitness was no more than 0.5.

For the variant U3C C27G C49A, the yeast fitness is no more than 0.5.

On to U2C C11A G41C C61A, for which the yeast fitness is no more than 0.5.

Take U13G A40U C62A: the yeast fitness amounted to 0.52.

As for A14C C31U, the yeast fitness was found to be 0.706.

As to C5G G68C A69G, the yeast fitness turned out to be 0.54.

Turning to C49G A69U, the yeast fitness stood at 0.955.

In the case of C11A G68A, the yeast fitness is 0.583.

Regarding C22G A36G C55G, the yeast fitness is no more than 0.5.

As to C24U A37U A43U, the yeast fitness stood at 0.646.

For G48A U64G, the yeast fitness is 1.

For the variant U2G C30A C46U G52C, the yeast fitness was no more than 0.5.

Turning to C4G U13A C33G A36G, the yeast fitness is no more than 0.5.

As for U2C A37U U53A, the yeast fitness stood at 0.727.

For C5U G39A G48A A57U, the yeast fitness worked out at 0.565.

On to G6A A14C G58A, for which the yeast fitness amounted to 0.613.

Regarding C22G C29A A37U C49A, the yeast fitness was no more than 0.5.

As for C4A G10A A36U, the yeast fitness is no more than 0.5.

As for U3G C5U U26A, the yeast fitness was no more than 0.5.

Regarding G6A U26C C29A, the yeast fitness is no more than 0.5.

Regarding C4G G12A G52A, the yeast fitness is no more than 0.5.

On to U16G A36U, for which the yeast fitness was 0.589.

Turning to U2A A21C C24G U32A A42C A65U, the yeast fitness is no more than 0.5.

As for C4A C5A C66A A69C, the yeast fitness is no more than 0.5.

In the case of U3C A15U U16G U19A A43C A57U, the yeast fitness was no more than 0.5.

Turning to U2C A65C, the yeast fitness is 0.86.

In the case of C30G C61U G68A, the yeast fitness was found to be 0.541.

For C24A A37C G38A, the yeast fitness was 0.61.

Regarding A20C A43U A69C, the yeast fitness was found to be 0.605.

C5G G39A C49U: the yeast fitness is 0.524.

Regarding C27U C61A A69U, the yeast fitness was 0.551.

For A15G A21G, the yeast fitness was determined as 1.02.

Regarding A20U A43G G58A, the yeast fitness is 0.91.

For the variant C5U G17C C27U A65G, the yeast fitness was no more than 0.5.

C5G G17C A45G C46U: the yeast fitness was no more than 0.5.

On to A40G G67A A69C, for which the yeast fitness turned out to be 0.513.

As to U8A A20C C31A A57C C66A A69U, the yeast fitness is no more than 0.5.

With U16C G44A, the yeast fitness is 1.06.

A21C C27U C33A A37C: the yeast fitness turned out to be 0.554.

Take C30U G44C: the yeast fitness worked out at 0.662.

Consider C33U G44C C49U, for which the yeast fitness came out at 0.531.

For U2G A15G, the yeast fitness stood at 0.812.

For the variant C5G A14U G18A A21U A42G, the yeast fitness was 0.646.

For G9A A21G U32G G39C G52C, the yeast fitness is no more than 0.5.

Consider U19A C22U A40U G51C C66U A70G, for which the yeast fitness is no more than 0.5.

Take U19C G23C U53C: the yeast fitness worked out at 0.562.

On to C29A U32A A65C, for which the yeast fitness was no more than 0.5.

With U35C C46A A70U, the yeast fitness is 0.767.

C31A A45U: the yeast fitness came out at 1.02.

Consider C29A U35C A45C C49U, for which the yeast fitness was no more than 0.5.

As for A14C A40U, the yeast fitness stood at 0.587.

Regarding C5G U35C C49U C61G, the yeast fitness was no more than 0.5.

With U2A C5U C66U, the yeast fitness came to 0.661.

With U16C U32G G56C G68A, the yeast fitness is no more than 0.5.

In the case of U2G G9A, the yeast fitness was found to be 1.01.

As to C5A U47C, the yeast fitness is 0.85.

For U13G A43C U54A A57G, the yeast fitness is no more than 0.5.

Regarding C11U C62U A70G, the yeast fitness worked out at 0.753.

On to C5G A43C G48A U59G, for which the yeast fitness was no more than 0.5.

G10A A45G U59C: the yeast fitness turned out to be 0.616.

G25A G44C: the yeast fitness is 1.04.

As to U3A A20G C22U, the yeast fitness is 0.584.

Consider C4U A42G C49U, for which the yeast fitness came to 0.704.

With C49A G67A G68U, the yeast fitness is no more than 0.5.

As for A45C G58A, the yeast fitness was 0.977.

As for U3G C22A C24U U35G A45U A65U A70U, the yeast fitness was no more than 0.5.

Take C5A C11G G41C G68U: the yeast fitness came out at 0.524.

Consider G17C C30G C55G A70G, for which the yeast fitness is no more than 0.5.
